Results taken from ChEMBL document CHEMBL2331531, “Synthesis and biological evaluation of urea derivatives as highly potent and selective rho kinase inhibitors” (J Med Chem, 2013).

Tests used:
[1] = Inhibition of ROCK-mediated myosin light chain bisphosphorylation in rat A7R5 cells after 1 hr by fluorescence assay in presence of L-alpha-lysophosphatidic acid; assay type: cell-based
Method in brief: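 A7r5 cells in 20% FBS DMEM, plated 5000/well overnight, serum-starved 4 h in 0.05% FBS DMEM; compound 13333 nM to 18 nM final for 1 h, then 10 μM LPA 10 min; fixed, permeabilized, anti-ppMLC plus IR800 secondary; infrared scan, ppMLC signal normalized to TO-PRO-3 nuclear signal. IC50 as mean of two or more experiments.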

[2] = Inhibition of PKA (unknown origin) after 70 mins by luminescence assay; design: species or system Homo sapiens
[3] = target: Rho-associated protein kinase 2 (Homo sapiens, UniProt O75116); assay: Inhibition of ROCK2 (unknown origin) after 4 hrs by HTRF assay
[4] = Half life in human liver microsomes; assay type: ADME, Microsome

Sequence of Rho-associated protein kinase 2 (O75116 whole entry): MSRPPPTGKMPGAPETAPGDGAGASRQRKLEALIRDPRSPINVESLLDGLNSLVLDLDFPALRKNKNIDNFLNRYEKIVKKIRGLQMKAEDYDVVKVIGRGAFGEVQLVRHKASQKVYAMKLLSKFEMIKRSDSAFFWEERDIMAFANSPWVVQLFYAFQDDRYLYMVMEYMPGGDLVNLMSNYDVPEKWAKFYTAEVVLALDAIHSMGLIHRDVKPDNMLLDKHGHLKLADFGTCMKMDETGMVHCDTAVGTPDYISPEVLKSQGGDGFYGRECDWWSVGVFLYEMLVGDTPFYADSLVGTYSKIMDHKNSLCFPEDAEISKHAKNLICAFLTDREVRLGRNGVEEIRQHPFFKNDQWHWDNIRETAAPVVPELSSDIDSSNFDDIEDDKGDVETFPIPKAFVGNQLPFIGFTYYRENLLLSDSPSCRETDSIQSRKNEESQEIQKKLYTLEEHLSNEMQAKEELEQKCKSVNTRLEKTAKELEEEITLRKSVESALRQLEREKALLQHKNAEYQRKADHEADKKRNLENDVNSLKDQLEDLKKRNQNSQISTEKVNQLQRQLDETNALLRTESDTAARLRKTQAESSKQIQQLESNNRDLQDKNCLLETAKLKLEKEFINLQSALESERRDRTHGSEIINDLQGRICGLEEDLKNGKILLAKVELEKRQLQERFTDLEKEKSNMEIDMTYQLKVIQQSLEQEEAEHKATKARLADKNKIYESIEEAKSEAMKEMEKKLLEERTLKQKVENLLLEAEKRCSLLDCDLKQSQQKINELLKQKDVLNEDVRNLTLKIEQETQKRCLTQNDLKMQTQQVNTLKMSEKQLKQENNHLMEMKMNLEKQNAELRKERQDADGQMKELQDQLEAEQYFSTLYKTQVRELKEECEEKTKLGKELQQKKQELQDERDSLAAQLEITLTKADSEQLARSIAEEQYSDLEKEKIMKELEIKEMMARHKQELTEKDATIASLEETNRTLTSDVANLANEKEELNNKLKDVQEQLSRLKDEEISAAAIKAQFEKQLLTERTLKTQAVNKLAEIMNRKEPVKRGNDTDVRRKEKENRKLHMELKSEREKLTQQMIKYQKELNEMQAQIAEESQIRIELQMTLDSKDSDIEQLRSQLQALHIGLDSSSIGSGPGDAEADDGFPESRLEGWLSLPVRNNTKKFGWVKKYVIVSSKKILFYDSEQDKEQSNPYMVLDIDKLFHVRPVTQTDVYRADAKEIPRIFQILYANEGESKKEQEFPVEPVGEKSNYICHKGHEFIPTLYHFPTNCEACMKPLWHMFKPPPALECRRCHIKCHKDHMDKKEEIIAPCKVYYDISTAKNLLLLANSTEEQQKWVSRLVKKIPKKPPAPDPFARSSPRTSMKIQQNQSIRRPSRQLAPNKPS

SMILES	IC50 [1] [nM]	IC50 [2] [nM]	IC50 [3] [nM]	half-life [4] [min]
O=C(Nc1ccc(-c2cn[nH]c2)cc1)OCc1ccccc1	> 2700	> 20000	7	
O=C(Nc1ccc(-c2cn[nH]c2)cc1)OCCc1ccccc1	2640	> 20000	55	
O=C(CCc1ccccc1)Nc1ccc(-c2cn[nH]c2)cc1	91	266	24	
O=C(Nc1ccc(-c2cn[nH]c2)cc1)N1CCc2ccccc2C1		8000	280	
O=C(NCC1CCCCC1)Nc1ccc(-c2cn[nH]c2)cc1		> 20000	751	
COc1cccc(CNC(=O)Nc2ccc(-c3cn[nH]c3)cc2)c1OC		> 20000	253	
COc1ccc(CNC(=O)Nc2ccc(-c3cn[nH]c3)cc2)c(OC)c1		11200	331	
COc1ccc(OC)c(CNC(=O)Nc2ccc(-c3cn[nH]c3)cc2)c1		> 20000	570	
COc1cccc(OC)c1CNC(=O)Nc1ccc(-c2cn[nH]c2)cc1		13500	924	
COc1ccc(CNC(=O)Nc2ccc(-c3cn[nH]c3)cc2)cc1OC		> 20000	425	
COc1cc(CNC(=O)Nc2ccc(-c3cn[nH]c3)cc2)cc(OC)c1		> 20000	281	
COc1ccc(CNC(=O)Nc2ccc(-c3cn[nH]c3)cc2)cc1F		518	357	
COc1cccc(CNC(=O)N(C)c2ccc(-c3cn[nH]c3)cc2)c1		> 20000	87	
COc1cccc(CNC(=O)N(CCO)c2ccc(-c3cn[nH]c3)cc2)c1		> 20000	611	
COc1cccc(CNC(=O)N(CCN(C)C)c2ccc(-c3cn[nH]c3)cc2)c1		4200	2980	
COc1cccc(CNC(=O)N(CCN2CCCC2)c2ccc(-c3cn[nH]c3)cc2)c1		> 20000	> 20000	
COc1cccc(CNC(=O)N(CCCN(C)C)c2ccc(-c3cn[nH]c3)cc2)c1		12000	3320	
CCN(Cc1cccc(OC)c1)C(=O)Nc1ccc(-c2cn[nH]c2)cc1	44	4670	1	25
COc1cccc(CN(C(=O)Nc2ccc(-c3cn[nH]c3)cc2)C2CC2)c1	4	1700	1	25
